GPR7 antag = GPR7 receptor antagonists, primary screen, cell-based, fluorescence, single concentration; Neuropeptides B/W receptor type 1 (Homo sapiens), P48145; GPR7-expressing cells, fluorescence antagonist assay; inhibition, % at 4.4 µM; 1.1% of 290,000 active; AID 1861, 2009; in the data active means inhibition above about 16%, passing the limit was not always enough;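 further: cells stimulated with the agonist NPW; 0% = agonist with vehicle and 100% = vehicle without agonist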
Target sequence (P48145 whole entry, looked up): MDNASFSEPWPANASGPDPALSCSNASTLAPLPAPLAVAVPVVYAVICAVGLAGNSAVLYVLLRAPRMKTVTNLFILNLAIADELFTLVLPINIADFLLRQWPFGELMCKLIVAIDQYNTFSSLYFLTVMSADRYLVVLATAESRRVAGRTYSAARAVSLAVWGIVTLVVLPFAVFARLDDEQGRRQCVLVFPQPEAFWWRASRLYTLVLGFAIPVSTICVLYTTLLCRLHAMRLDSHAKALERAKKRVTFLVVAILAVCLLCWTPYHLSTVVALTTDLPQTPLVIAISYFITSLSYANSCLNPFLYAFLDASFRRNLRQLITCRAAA
TAAR1 antagonist = human TAAR1 antagonists, primary screen, Fluo-8 calcium fluorescence, CHO RD-HGA16 cells | Trace amine-associated receptor 1 (Homo sapiens), Q96RJ0 | antagonist | inhibition, % at 3 µM | 1.5% of 360,000 active | AID 624466, 2012;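 active means inhibition above a per-plate cutoff, the mean inhibition of test compounds on that plate plus 3 SD, cut at about 49% in these data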;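 further: 0% = DMSO plus EC80 beta-PEA response and 100% = DMSO alone without agonist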
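Material: CHO RD-HGA16 cells bearing hTAAR1; compound dosing: one-point dosing, 3 µM nominal final; schedule: dye loading 75 min at 37 °C, then 30 min room temperature; measured by: calcium fluorescence with Fluo-8; control set: vehicle and agonist controls; replication: n of 1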
TAAR1 ag = human TAAR1 agonists, primary screen, Fluo-8 calcium fluorescence, CHO RD-HGA16 cells. activation, % at 3 µM. 0.99% of 360,000 active. vehicle wells 0%, saturating PEA agonist 100%;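 active means activation above the mean activation of all test compounds in the run plus 3 SD, cut at about 38% in these data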
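Benchmarks: low control DMSO, high control PEA (EC100); System: CHO RD-HGA16 cells carrying human TAAR1 plus Gα16; Detection: Fluo-8 fluorescence, 5 s baseline then 140 s kinetic read; Schedule: 17-24 h plating, Fluo-8 75 min 37 °C, 30 min RT; Read-out basis: % activation from peak over basal fluorescence ratio, DMSO-to-PEA scaled.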
OX1R antag-1 = OX1R (HCRTR1) antagonists, primary screen, fluorescence, CHO/OX1R cells, Fluo-8 calcium, orexin A; Orexin/Hypocretin receptor type 1 (Homo sapiens), O43613; Fluo-8 calcium fluorescence; inhibition, % at 5 µM; 0.43% of 330,000 active; AID 434989, 2010;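 active means inhibition above its plate's threshold, mean inhibition of all tested compounds on the plate plus 3 SD, cut at about 37% in these data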;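 further: 0% = orexin A challenge wells and 100% = SB-334867-A antagonist wells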
OX1R antag-2 = antagonists of human orexin 1 receptor (OX1R). Orexin/Hypocretin receptor type 1 (Homo sapiens), O43613. 1.8% of 330,000 active. inhibition, % at 6.6 µM. OX1R-expressing cells, FRET antagonist read-out; in the data active means inhibition mostly above about 38%, no sharp cut-off; inactive means mostly below about 40%;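 further: 0% = agonist challenge alone and 100% = reference antagonist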
CHO parental Ca = ATP-evoked calcium signal inhibitors, parental CHO, primary screen, counter-screen for OX1R antagonist project, cell-based, fluorescence, Fluo-8 calcium dye; inhibition, % at 5.6 µM; 0.63% of 330,000 active; parental CHO-K1, ATP-induced calcium, Fluo-8 fluorescence;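 active means inhibition above that plate's mean sample inhibition plus 3 SD, cut at about 26% in these data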;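 further: 0% = ATP-challenged DMSO wells and 100% = DMSO wells without ATP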
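Test system: untransfected parental CHO cell line. Compound: one dose, 5.6 µM nominal. Detection: intracellular calcium via Fluo-8 no-wash fluorescent dye. Measure: % inhibition. Benchmarks: ATP-challenged DMSO wells low, unchallenged DMSO wells high.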
OX1R Fluo8 conf = OX1R (HCRTR1) antagonists, confirmation, fluorescence, CHO/OX1R cells, Fluo-8 calcium, orexin A. shares compounds with OX1R antag-1. orexin A calcium Fluo-8 fluorescence. inhibition, % at 5 µM. 38% of 1,100 active. AID 492963, 2010; in the data active means inhibition above about 29%;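 further: 0% = agonist challenge alone and 100% = reference antagonist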
CHO Ca triplic = ATP-evoked calcium inhibition in parental CHO, counter-screen for OX1R antagonist project, cell-based, fluorescence, CHO-K1, triplicate; shares compounds with OX1R antag-1; ATP-induced calcium, Fluo-8 fluorescence; inhibition, % at 5.6 µM; AID 492965, 2010; 9.3% of 1,100 active;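 active means inhibition above a per-plate limit, the mean inhibition of that plate's test compounds plus 3 SD, cut at about 25% in these data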;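 further: 0% = ATP challenge with DMSO and 100% = DMSO without ATP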
OX1R HTRF conf = OX1R (HCRTR1) antagonists, confirmation, cell-based, HTRF; shares compounds with OX1R antag-2; OX1R-expressing cells, HTRF antagonist assay; inhibition, % at 6.6 µM; 49% of 1,800 active; in the data active means inhibition above about 55%;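 further: CHO cells expressing OX1R stimulated with orexin A at about EC80; 0% = agonist challenge alone and 100% = reference antagonist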
CHO-K1 HTRF = signal inhibition in parental CHO-K1 cells, counter-screen for OX1R antagonist project, cell-based, HTRF. 48% of 1,800 active. HTRF counterscreen. inhibition, % at 6.6 µM. shares compounds with OX1R antag-2; in the data active means inhibition above about 17%;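 further: 0% = agonist challenge with vehicle and 100% = vehicle alone without agonist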
TAAR1 nonsel count = nonselective antagonists in TAAR1 counter-screen cells, counter-screen for hTAAR1 antagonist project, cell-based, fluorescence, calcium | inhibition, % at 3 µM | AID 651780, 2012 | shares compounds with TAAR1 antagonist | 77% of 2,400 active | counterscreen cell line, antagonist mode; in the data active means inhibition above about 22%;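 further: CHO-Ga16 host cells stimulated with ATP at an EC80 level; 0% = agonist EC80 plus vehicle and 100% = vehicle without agonist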
TAAR1 antag conf = human TAAR1 antagonists, retest of hits, confirmation, cell-based, fluorescence. shares compounds with TAAR1 antagonist. TAAR1-expressing cells, fluorescence antagonist read-out. inhibition, % at 3 µM. 40% of 2,400 active; in the data active means inhibition above about 49%;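 further: CHO-Ga16 host cells challenged with agonist PEA near its EC80; 0% = agonist at EC80 plus vehicle and 100% = vehicle with no agonist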
Ga16 nonsel ag = calcium activation in Ga16-expressing cells, counter-screen for TAAR1 antagonist project, cell-based, fluorescence | shares compounds with TAAR1 antagonist | agonist counterscreen | activation, % at 3 µM | 18% of 2,400 active | AID 651953, 2012; in the data active means activation above about 12%;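 further: 0% = vehicle wells and 100% = saturating stimulus response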
TAAR1 ag counter = TAAR1 activation by candidate antagonists – cell-based, fluorescence, counter-screen for TAAR1 antagonist project; 2% of 2,400 active; hTAAR1 cell line, agonist mode; shares compounds with TAAR1 antagonist; activation, % at 3 µM; in the data active means activation above about 37%;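 further: CHO cells stably expressing TAAR1 with calcium dye readout; 0% = DMSO vehicle and 100% = full agonist response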
* = called active by the depositor; . = no result given. Compounds with a hit are over-represented: about 4.6% of the library has one in this group of screens.

SMILES	GPR7 antag	TAAR1 antagonist	TAAR1 ag	OX1R antag-1	OX1R antag-2	CHO parental Ca	OX1R Fluo8 conf	CHO Ca triplic	OX1R HTRF conf	CHO-K1 HTRF	others
Cc1c(Cl)cccc1NC(=S)NCc1ccccc1	2	-1	9	-12	8	-8	.	.	.	.
COc1ccc(Br)cc1/C=C/C(=O)Nc1ccc2ccccc2c1	-5	22	3	46*	91*	-5	29	-4	89*	9
O=C(Nc1ccc(S(=O)(=O)NCc2ccco2)cc1)c1ccc2ccccc2n1	1	70*	10	30	45*	20	37*	7	66*	10	TAAR1 nonsel count=38*;TAAR1 antag conf=58*;Ga16 nonsel ag=6;TAAR1 ag counter=5
N#CCC(=O)Nc1ccc(C(=O)Nc2cccnc2)cc1	-5	-13	1	32	91*	-2	3	13	23	-3
COc1ccccc1CC(=O)O/N=C(\N)c1ccccn1	-8	7	1	-7	8	11	.	.	.	.
Cc1c(/C=N/NC(=O)c2cccnc2)c2ccccn2c1C(=O)c1ccc(F)cc1	-9	.	.	-21	-3	-6	.	.	.	.
Cn1c(=O)c(C(=O)NNC(=O)c2ccc(Br)cc2)c(O)c2ccccc21	-6	5	6	27	7	19	8	16	.	.
COc1cccc(C(=O)Nc2cccc(-c3nnc(-c4ccccc4)o3)c2)c1	.	74*	9	44	14	2	0	-13	.	.	TAAR1 nonsel count=23*;TAAR1 antag conf=56*;Ga16 nonsel ag=7;TAAR1 ag counter=10
Cc1ccc(Cn2cnc3ccccc32)cc1C	10	-26	6	-3	8	-16	.	.	.	.
